From PubChem
SIRT5 inh – inhibitors of human sirtuin-5 desuccinylase. Q9NXA8. Purified SirT5, succinyl-peptide AMC, trypsin-coupled fluorescence. inhibition, % at 15 µM. 330,000 tested, 1.1% active. AID 652115; in the data active means inhibition above about 15%; inconclusive means no clear call, values can overlap the other calls
AF4-AF9 inh – MLL-AF4/AF9 protein interaction inhibition. inhibition, % at 10 µM. 350,000 tested, 0.47% active. AlphaScreen, biotin-AF4 peptide binding to FLAG-AF9. P42568;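 active means every replicate reaching a set inhibition limit, whatever the replicate mean, cut at about 25% in these data; inconclusive means mean inhibition reaches that limit but some replicates miss it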;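 further: 0% = plate neutral control median and 100% = total signal loss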
Target sequence (P42568 whole entry, looked up): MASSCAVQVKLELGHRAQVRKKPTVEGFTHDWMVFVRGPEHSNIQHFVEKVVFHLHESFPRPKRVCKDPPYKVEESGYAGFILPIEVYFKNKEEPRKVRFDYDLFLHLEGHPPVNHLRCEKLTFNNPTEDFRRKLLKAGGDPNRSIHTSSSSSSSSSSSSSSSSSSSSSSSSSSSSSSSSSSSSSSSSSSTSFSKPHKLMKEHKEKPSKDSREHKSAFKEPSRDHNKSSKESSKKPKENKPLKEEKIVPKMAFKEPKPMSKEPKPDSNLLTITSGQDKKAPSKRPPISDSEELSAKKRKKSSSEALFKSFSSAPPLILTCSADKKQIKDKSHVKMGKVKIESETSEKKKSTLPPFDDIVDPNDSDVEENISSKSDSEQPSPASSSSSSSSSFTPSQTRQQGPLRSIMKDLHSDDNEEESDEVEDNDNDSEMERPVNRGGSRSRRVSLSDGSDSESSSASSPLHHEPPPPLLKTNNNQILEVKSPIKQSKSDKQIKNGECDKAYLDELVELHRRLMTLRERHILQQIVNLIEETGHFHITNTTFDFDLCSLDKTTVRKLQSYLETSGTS
ERp5 inh – inhibitors of human ERp5. ERp5 insulin aggregation, absorbance 650 nm, 90 min. inhibition, % at 9.99 µM. 350,000 tested, 0.05% active. AID 651711;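 active means mean replicate inhibition above about 25%, with every replicate also reaching it, limit read from the data, passing the limit was not always enough; inconclusive means only one of those two criteria met; inactive means neither criterion met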
PDI turbidity – inhibitors of human protein disulfide isomerase; AID 588391; 350,000 tested, 0.052% active; PDI insulin aggregation turbidity, A650, 90 min; inhibition, % at 10 µM; P07237;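 active means mean inhibition across replicates of 30% or more, whatever share of single replicates reach that level; inconclusive means mean inhibition below 30% while every single replicate reaches 30%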
FN deposit inh – fibronectin deposition inhibition; inhibition, % at 12.6 µM; AH1F fibroblasts, Alexa488-fibronectin deposition fluorescence, overnight; AID 743247; 350,000 tested, 0.086% active;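 active means mean inhibition across replicates of 30% or more, regardless of how many single replicates reach that level; inconclusive means mean under 30% yet at least half of replicates reach 30%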;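 further: positive control wells lacked labelled fibronectin entirely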
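material = AH1F fibroblast monolayer depositing Alexa488-labelled fibronectin into matrix | amount = 10000 AH1F cells/well | buffer or medium = DMEM plus 2% serum, read in PBS | incubation = 1 h cell adhesion before compound, then overnight fibronectin incubation | detection = fluorescence at 485 nm excitation, 525 nm emission | evaluation = percent inhibition as loss of matrix-bound fibronectin fluorescence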
An asterisk follows results filed as active; ! = a repeat was not active. This is a sample that favours compounds with a hit; in the whole collection about 1.3% have one here.

Results for C[C@@H]1CN([C@@H](C)CO)C(=O)Cc2cc(NC(=O)CCN3CCOCC3)ccc2O[C@@H]1CN(C)Cc1ccncc1 ?
SIRT5 inh: 16.0*; AF4-AF9 inh: 1.0; ERp5 inh: 2.1

Results for COc1ccc(S(=O)(=O)Nc2ccc3c(c2)C(=O)N([C@H](C)CO)C[C@H](C)[C@@H](CN(C)S(=O)(=O)c2cccs2)OCCCC[C@H](C)O3)cc1 ?
SIRT5 inh: 1.6; AF4-AF9 inh: -2.3; ERp5 inh: 0.8; FN deposit inh: 7.5

What do the screens show for `COC(=O)[C@]12CCCCC=C1N(Cc1cccc3ccccc13)C(=O)[C@H](CC(=O)NCC1CCCCC1)C2`?
SIRT5 inh: 22.0*; AF4-AF9 inh: 2.2; ERp5 inh: -11.0; FN deposit inh: 25.7

Results for Cc1cc(Sc2nc(N)ncc2[N+](=O)[O-])ncn1 ?
SIRT5 inh: -3.4; AF4-AF9 inh: -1.5; ERp5 inh: 0.4; PDI turbidity: 6.3; FN deposit inh: -8.9

What do the screens show for `Cc1cc(=O)c2c(N(C)C)cccc2[nH]1`?
SIRT5 inh: -38.7; AF4-AF9 inh: 31.6*; ERp5 inh: -2.6; PDI turbidity: -3.8; FN deposit inh: -1.1

What do the screens show for `CC1CCC/C(=C\Nc2ccc(C(=O)O)cc2)C1=O` (stereo unspecified)?
SIRT5 inh: 5.9; AF4-AF9 inh: -0.3; ERp5 inh: 10.2; PDI turbidity: -8.8; FN deposit inh: -0.1

Results for CCCc1nc2ccc(NC(C)=O)cc2c(=O)n1Cc1cccc(Cl)c1 ?
SIRT5 inh: -1.6; AF4-AF9 inh: -0.9; ERp5 inh: -1.4; PDI turbidity: 11.8; FN deposit inh: -14.2

How did CCOC(=O)c1cnc2ccc(OC)cc2c1Nc1ccc(N2CCN(C)CC2)cc1 do in these assays?
SIRT5 inh: 1.8; AF4-AF9 inh: 41.1*; ERp5 inh: -1.5; PDI turbidity: 2.1; FN deposit inh: 5.1

How did Cc1nc(SCc2cccc(C(=O)O)c2)nc2c1CCCC2 do in these assays?
SIRT5 inh: 52.1*; AF4-AF9 inh: -1.7; ERp5 inh: 0.5; PDI turbidity: 17.6; FN deposit inh: -3.4

How did CN(CC(=O)Nc1ccc(F)cc1)CC(=O)NC1CCCCC1 do in these assays?
SIRT5 inh: -0.1; AF4-AF9 inh: -0.1; ERp5 inh: 25.2*; PDI turbidity: 11.2; FN deposit inh: -14.0

What do the screens show for `C[C@H](CO)N1C[C@H](C)[C@@H](CN(C)S(=O)(=O)c2ccc(F)cc2)Oc2c(NC(=O)NC3CCCCC3)cccc2C1=O`?
SIRT5 inh: 0.4; AF4-AF9 inh: 49.0*!; ERp5 inh: -1.4; PDI turbidity: 9.3; FN deposit inh: -9.0

Results for CCO[C@H]1OC(C(=O)O)=C[C@@H](C(C)(C)C)[C@@H]1CCCO ?
SIRT5 inh: 22.8*; AF4-AF9 inh: -1.5; ERp5 inh: 1.2; PDI turbidity: -1.2; FN deposit inh: 8.4

Results for Cc1cnc(NC(=O)c2cc3ccccc3o2)s1 ?
SIRT5 inh: 111.7*; AF4-AF9 inh: -2.1; ERp5 inh: 1.1; PDI turbidity: -9.6

How did C[n+]1c(-c2ccccc2)cc2c(=Cc3ccc([N+](=O)[O-])cc3)c3ccccc3n21 do in these assays?
SIRT5 inh: -0.5; AF4-AF9 inh: 61.4*; ERp5 inh: -2.8; PDI turbidity: 4.0; FN deposit inh: 3.5

How did O=C(C[C@H]1C[C@H]2c3cc(NC(=O)Nc4ccccc4)ccc3O[C@H]2[C@@H](CO)O1)NCc1ccncc1 do in these assays?
SIRT5 inh: 17.8*; AF4-AF9 inh: -2.7; ERp5 inh: 7.1; FN deposit inh: 0.8

What do the screens show for `CCCC#Cc1ccc([C@H]2[C@H]3CN(C(=O)Cc4cccnc4)CC(=O)N3[C@H]2CO)cc1`?
SIRT5 inh: 21.8*; AF4-AF9 inh: 5.6; ERp5 inh: -0.3

What do the screens show for `Cn1nnnc1SCC(=O)c1c(N)n(C)c(=O)n(C)c1=O`?
PDI turbidity: 2.1

What do the screens show for `CCCn1c(SCC(=O)N2CCN(c3ccc(OC)cc3)CC2)nc2c1c(=O)n(C)c(=O)n2C`?
PDI turbidity: -2.4

How did CCCN1C(=O)/C(=C2/C=Cc3ccccc3N2CC)SC1=S do in these assays?
SIRT5 inh: 1.7; AF4-AF9 inh: 26.3*; ERp5 inh: -0.8; PDI turbidity: 0.8; FN deposit inh: 9.9

What do the screens show for `O=C(Nc1nc2ccccc2[nH]1)C1CCN(S(=O)(=O)c2cccs2)CC1`?
PDI turbidity: -8.2

Results for C[C@H]1CN([C@@H](C)CO)C(=O)c2cc(NC(=O)Nc3ccc(F)cc3)ccc2O[C@@H]1CN(C)S(=O)(=O)c1ccc(Cl)cc1 ?
SIRT5 inh: 0.9; AF4-AF9 inh: 4.5; ERp5 inh: -3.7

Results for COc1c(C=O)cc2c3c1CCCN3CCC2 ?
SIRT5 inh: 2.9; AF4-AF9 inh: 2.1; ERp5 inh: 1.3; PDI turbidity: -3.8; FN deposit inh: 0.1

Results for COc1ccc(S(=O)(=O)N(C)C[C@@H]2OCCCC[C@@H](C)Oc3ccc(NS(=O)(=O)c4ccc(F)cc4)cc3C(=O)N([C@H](C)CO)C[C@@H]2C)cc1 ?
SIRT5 inh: 13.2; AF4-AF9 inh: -1.8; ERp5 inh: -2.5; FN deposit inh: -6.9

How did COC(=O)C1=CN(Cc2ccc(OC)cc2)C=C(C(=O)OC)C1c1ccsc1 do in these assays?
SIRT5 inh: -23.1; AF4-AF9 inh: -25.7; ERp5 inh: 3.3; PDI turbidity: 1.0; FN deposit inh: 2.6

Results for CC(C)OC(=O)c1cccc(C(=O)O)n1 ?
SIRT5 inh: 18.7*; ERp5 inh: -8.4; PDI turbidity: -1.9; FN deposit inh: 8.6

How did CN1C(=O)/C(=C/c2ccc(C(=O)Nc3ccc(O)cc3C(=O)O)cc2)SC1=S do in these assays?
SIRT5 inh: 28.0*; AF4-AF9 inh: 2.2; ERp5 inh: 16.5; PDI turbidity: -2.2; FN deposit inh: 9.3

How did Cc1cc2occ(CC(=O)NNC(=O)c3ccccc3)c2cc1C do in these assays?
SIRT5 inh: -3.3; AF4-AF9 inh: -3.8; ERp5 inh: 66.0*; PDI turbidity: 4.5; FN deposit inh: -5.5

What do the screens show for `O=C(C1CCC(CNc2c(N3CCOCC3)c(=O)c2=O)CC1)N1CCN(c2ccccc2)CC1` (stereo unspecified)?
SIRT5 inh: 3.2; AF4-AF9 inh: 40.4*; ERp5 inh: inconclusive; PDI turbidity: 2.9; FN deposit inh: -0.1

Results for Cc1cc(C)c(Cn2c(=O)n(CCCC(=O)NCc3ccco3)c(=O)c3sccc32)c(C)c1 ?
PDI turbidity: 2.8; FN deposit inh: 33.8*

How did Nc1[nH]n(-c2ccccc2)c(=O)c1N=Nc1ccc2c(c1)OCO2 do in these assays?
SIRT5 inh: -1.1; AF4-AF9 inh: -35.3; ERp5 inh: 2.2; PDI turbidity: 3.2; FN deposit inh: 7.8

How did C[C@H](CO)N1C[C@H](C)[C@H](CN(C)Cc2ccc3c(c2)OCO3)OCCCC[C@H](C)Oc2ccc(N(C)C)cc2C1=O do in these assays?
SIRT5 inh: -2.4; AF4-AF9 inh: 7.6; ERp5 inh: 9.8

How did CCOC(=O)N1CCN(C(=O)c2cnn3c(C)c(Cc4ccc(C)cc4)c(C)nc23)CC1 do in these assays?
PDI turbidity: -1.6
